Results published in PMC4586255 (DNA repair, 2010).

B1: hEXO1-S702X; Δ423–507: truncated from amino acid 702 with internal deletion between amino acids 423 and 507; depleted of two hMLH1 interaction regions (protein)
chain: MGIQGLLQFIKEASEPIHVRKYKGQVVAVDTYCWLHKGAIACAEKLAKGEPTDRYVGFCMKFVNMLLSHGIKPILVFDGCTLPSKKEVERSRRERRQANLLKGKQLLREGKVSEARECFTRSINITHAMAHKVIKAARSQGVDCLVAPYEADAQLAYLNKAGIVQAIITEDSDLLAFGCKKVILKMDQFGNGLEIDQARLGMCRQLGDVFTEEKFRYMCILSGCDYLSSLRGIGLAKACKVLRLANNPDIVKVIKKIGHYLKMNITVPEDYINGFIRANNTFLYQLVFDPIKRKLIPLNAYEDDVDPETLSYAGQYVDDSIALQIALGNKDINTFEQIDDYNPDTAMPAHSRSHSWDDKTCQKSANVSSIWHRNYSPRPESGTVSDAPQLKENPSTVGVERVISTKGLNLPRKSSIVKRPRSCSSDSTDCVSNKVSIQPLDETAVTDKENNLHESEYGDQEGKRLVDTDVARNSSDDIPNNHIPGDHIPDKATVFTDEESYSFESSKFTRTISPPTLGTLRSCFSWSGGLGDFSRTPSPSPSTALQQFRRKSDSPTSLPENNMSDVSQLKSEESSDDESHPLREEACSSQSQESGEFSLQSSNASKLSQCSSKDSD
modifications: 35S-cysteine label
B2: YFP-hEXO1-F506A;F507A: MIP-box (putative PIP-box) substitution variant of YFP-hEXO1 (protein, UniProt Q9UQ84 1-846, looked up, variant F506A F507A)
Exonuclease 1: MGIQGLLQFIKEASEPIHVRKYKGQVVAVDTYCWLHKGAIACAEKLAKGEPTDRYVGFCMKFVNMLLSHGIKPILVFDGCTLPSKKEVERSRRERRQANLLKGKQLLREGKVSEARECFTRSINITHAMAHKVIKAARSQGVDCLVAPYEADAQLAYLNKAGIVQAIITEDSDLLAFGCKKVILKMDQFGNGLEIDQARLGMCRQLGDVFTEEKFRYMCILSGCDYLSSLRGIGLAKACKVLRLANNPDIVKVIKKIGHYLKMNITVPEDYINGFIRANNTFLYQLVFDPIKRKLIPLNAYEDDVDPETLSYAGQYVDDSIALQIALGNKDINTFEQIDDYNPDTAMPAHSRSHSWDDKTCQKSANVSSIWHRNYSPRPESGTVSDAPQLKENPSTVGVERVISTKGLNLPRKSSIVKRPRSAELSEDDLLSQYSLSFTKKTKKNSSEGNKSLSFSEVFVPDLVNGPTNKKSVSTPPRTRNKFATFLQRKNEESGAVVVPGTRSRAACSSDSTDCVSNKVSIQPLDETAVTDKENNLHESEYGDQEGKRLVDTDVARNSSDDIPNNHIPGDHIPDKATVFTDEESYSFESSKFTRTISPPTLGTLRSCFSWSGGLGDFSRTPSPSPSTALQQFRRKSDSPTSLPENNMSDVSQLKSEESSDDESHPLREEACSSQSQESGEFSLQSSNASKLSQCSSKDSDSEESDCNIKLLDSQSDQTSKLRLSHFSKKDTPLRNKVPGLYKSSSADSLSTTKIKPLGPARASGLSKKPASIQKRKHHNAENKPGLQIKLNELWKNFGFKKDSEKLPPCKKPLSPVRDNIQLTPEAEEDIFNKPECGRVQRAIFQ
modifications: N-terminal YFP tag
B3: hEXO1-K418A: NLS mutant (protein, UniProt Q9UQ84 1-846, looked up, variant K418A)
Exonuclease 1: MGIQGLLQFIKEASEPIHVRKYKGQVVAVDTYCWLHKGAIACAEKLAKGEPTDRYVGFCMKFVNMLLSHGIKPILVFDGCTLPSKKEVERSRRERRQANLLKGKQLLREGKVSEARECFTRSINITHAMAHKVIKAARSQGVDCLVAPYEADAQLAYLNKAGIVQAIITEDSDLLAFGCKKVILKMDQFGNGLEIDQARLGMCRQLGDVFTEEKFRYMCILSGCDYLSSLRGIGLAKACKVLRLANNPDIVKVIKKIGHYLKMNITVPEDYINGFIRANNTFLYQLVFDPIKRKLIPLNAYEDDVDPETLSYAGQYVDDSIALQIALGNKDINTFEQIDDYNPDTAMPAHSRSHSWDDKTCQKSANVSSIWHRNYSPRPESGTVSDAPQLKENPSTVGVERVISTKGLNLPRKSSIVARPRSAELSEDDLLSQYSLSFTKKTKKNSSEGNKSLSFSEVFVPDLVNGPTNKKSVSTPPRTRNKFATFLQRKNEESGAVVVPGTRSRFFCSSDSTDCVSNKVSIQPLDETAVTDKENNLHESEYGDQEGKRLVDTDVARNSSDDIPNNHIPGDHIPDKATVFTDEESYSFESSKFTRTISPPTLGTLRSCFSWSGGLGDFSRTPSPSPSTALQQFRRKSDSPTSLPENNMSDVSQLKSEESSDDESHPLREEACSSQSQESGEFSLQSSNASKLSQCSSKDSDSEESDCNIKLLDSQSDQTSKLRLSHFSKKDTPLRNKVPGLYKSSSADSLSTTKIKPLGPARASGLSKKPASIQKRKHHNAENKPGLQIKLNELWKNFGFKKDSEKLPPCKKPLSPVRDNIQLTPEAEEDIFNKPECGRVQRAIFQ
modifications: N-terminal YFP tag
B4: YFP-hEXO1-S702X: COOH-terminally truncated version of YFP-hEXO1, truncated from amino acid 702 (protein, UniProt Q9UQ84 1-701, looked up, fragment)
chain: MGIQGLLQFIKEASEPIHVRKYKGQVVAVDTYCWLHKGAIACAEKLAKGEPTDRYVGFCMKFVNMLLSHGIKPILVFDGCTLPSKKEVERSRRERRQANLLKGKQLLREGKVSEARECFTRSINITHAMAHKVIKAARSQGVDCLVAPYEADAQLAYLNKAGIVQAIITEDSDLLAFGCKKVILKMDQFGNGLEIDQARLGMCRQLGDVFTEEKFRYMCILSGCDYLSSLRGIGLAKACKVLRLANNPDIVKVIKKIGHYLKMNITVPEDYINGFIRANNTFLYQLVFDPIKRKLIPLNAYEDDVDPETLSYAGQYVDDSIALQIALGNKDINTFEQIDDYNPDTAMPAHSRSHSWDDKTCQKSANVSSIWHRNYSPRPESGTVSDAPQLKENPSTVGVERVISTKGLNLPRKSSIVKRPRSAELSEDDLLSQYSLSFTKKTKKNSSEGNKSLSFSEVFVPDLVNGPTNKKSVSTPPRTRNKFATFLQRKNEESGAVVVPGTRSRFFCSSDSTDCVSNKVSIQPLDETAVTDKENNLHESEYGDQEGKRLVDTDVARNSSDDIPNNHIPGDHIPDKATVFTDEESYSFESSKFTRTISPPTLGTLRSCFSWSGGLGDFSRTPSPSPSTALQQFRRKSDSPTSLPENNMSDVSQLKSEESSDDESHPLREEACSSQSQESGEFSLQSSNASKLSQCSSKDSD
modifications: N-terminal YFP tag
B5: hEXO1-Δ423–507: internal deletion variant (protein)
chain: MGIQGLLQFIKEASEPIHVRKYKGQVVAVDTYCWLHKGAIACAEKLAKGEPTDRYVGFCMKFVNMLLSHGIKPILVFDGCTLPSKKEVERSRRERRQANLLKGKQLLREGKVSEARECFTRSINITHAMAHKVIKAARSQGVDCLVAPYEADAQLAYLNKAGIVQAIITEDSDLLAFGCKKVILKMDQFGNGLEIDQARLGMCRQLGDVFTEEKFRYMCILSGCDYLSSLRGIGLAKACKVLRLANNPDIVKVIKKIGHYLKMNITVPEDYINGFIRANNTFLYQLVFDPIKRKLIPLNAYEDDVDPETLSYAGQYVDDSIALQIALGNKDINTFEQIDDYNPDTAMPAHSRSHSWDDKTCQKSANVSSIWHRNYSPRPESGTVSDAPQLKENPSTVGVERVISTKGLNLPRKSSIVKRPRSCSSDSTDCVSNKVSIQPLDETAVTDKENNLHESEYGDQEGKRLVDTDVARNSSDDIPNNHIPGDHIPDKATVFTDEESYSFESSKFTRTISPPTLGTLRSCFSWSGGLGDFSRTPSPSPSTALQQFRRKSDSPTSLPENNMSDVSQLKSEESSDDESHPLREEACSSQSQESGEFSLQSSNASKLSQCSSKDSDSEESDCNIKLLDSQSDQTSKLRLSHFSKKDTPLRNKVPGLYKSSSADSLSTTKIKPLGPARASGLSKKPASIQKRKHHNAENKPGLQIKLNELWKNFGFKKDSEKLPPCKKPLSPVRDNIQLTPEAEEDIFNKPECGRVQRAIFQ
modifications: 35S-cysteine label; left off: myc, C-terminal, state not stated | His6, C-terminal, state not stated

What was measured:
[1] = system: hMLH1; experiment: Interaction of hEXO1 variants with hMLH1; assay type: binding, human; details: GST-hMLH1 pull-down, 35S-labeled IVTT protein; Fig. S1
[2] = system: PCNA replication foci in NIH3T3 cells; assay type: cell-based, murine; details: for Small foci (CFP-PCNA) / Large foci (CFP-PCNA) / Mid Foci (CFP-PCNA): CFP channel (CFP-PCNA) in cells co-expressing the hEXO1 protein, 50 co-transfected cells; for Small foci (CFP-PCNA): early S-phase foci; for Large foci (CFP-PCNA): late S-phase foci; for Mid Foci (CFP-PCNA): mid S-phase foci; for foci formation and co-localization with PCNA during S-phase: NIH3T3 cells co-transfected with CFP-PCNA, 24–48 h; for sub-cellular localization: NIH3T3 cells, confocal imaging
How it was run: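 Murine NIH3T3 cells were kept in DMEM with 10% FBS and penicillin/streptomycin at 37 °C, 10% CO₂. Cells (2*10⁵ per glass-bottom dish) were seeded 24 h before ExGen500 co-transfection with 3 μg total plasmid (CFP-PCNA plus YFP fusion). Confocal imaging at 24–48 h. Co-transfected cells were counted and binned by pattern, e.g. "no foci" (diffuse CFP-PCNA, diffuse nuclear YFP).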

[3] = system: hMLH1; details: MIP-box mutant; ref [52]; cited from earlier work
[4] = system: laser induced DNA double strand breaks in HeLa cells; assay type: cell-based; details: laser irradiation
[5] = system: laser induced DNA double strand breaks in HeLa cells; details: NLS mutant, ref [43]; cited from earlier work

Molecule | hMLH1 interaction [1] | Small foci (CFP-PCNA) [2] [%] | Large foci (CFP-PCNA) [2] [%] | Mid Foci (CFP-PCNA) [2] [%] | foci formation and co-localization with PCNA during S-phase [2] | sub-cellular localization [2] | further results
B1 | incapable of hMLH1 interaction |  |  |  |  |  | 
B2 |  | 4 | 0 | 0 | unable to associate with PCNA in replication foci | higher degree of cytoplasmic distribution | effect of expression on S-phase distribution ([2]; NIH3T3 cells co-expressing CFP-PCNA): only very few S-phase cells, co-expressing this variant and PCNA were observed; influence of mutation on hEXO1 hMLH1 interaction [3]: influence hEXO1 hMLH1 interactions
B3 |  |  |  |  |  |  | nuclear translocation in response to laser induced DNA damage [4]: translocated from the cytoplasm into the nucleus in response to laser induced DNA damage; nuclear localization in untreated cells [5]: excluded from the nucleus in untreated cells
B4 | sustain partial hMLH1 interaction | 18 | 8 | 20 | none of the variant proteins were able to form foci or co-localize with PCNA during S-phase | strictly nuclear | 
B5 | sustain partial hMLH1 interaction |  |  |  |  |  | 
